{"source": "ChEMBL document CHEMBL4052615", "about": "“Discovery of 4-amino-3-arylsulfoquinolines, a novel non-acetylenic chemotype of metabotropic glutamate 5 (mGlu5) receptor negative allosteric modulators” (Eur J Med Chem, 2017)"}
{"biological_target": "Metabotropic glutamate receptor 5 (Homo sapiens, UniProt P41594)", "sequence (P41594 21-1212 limits assumed)": "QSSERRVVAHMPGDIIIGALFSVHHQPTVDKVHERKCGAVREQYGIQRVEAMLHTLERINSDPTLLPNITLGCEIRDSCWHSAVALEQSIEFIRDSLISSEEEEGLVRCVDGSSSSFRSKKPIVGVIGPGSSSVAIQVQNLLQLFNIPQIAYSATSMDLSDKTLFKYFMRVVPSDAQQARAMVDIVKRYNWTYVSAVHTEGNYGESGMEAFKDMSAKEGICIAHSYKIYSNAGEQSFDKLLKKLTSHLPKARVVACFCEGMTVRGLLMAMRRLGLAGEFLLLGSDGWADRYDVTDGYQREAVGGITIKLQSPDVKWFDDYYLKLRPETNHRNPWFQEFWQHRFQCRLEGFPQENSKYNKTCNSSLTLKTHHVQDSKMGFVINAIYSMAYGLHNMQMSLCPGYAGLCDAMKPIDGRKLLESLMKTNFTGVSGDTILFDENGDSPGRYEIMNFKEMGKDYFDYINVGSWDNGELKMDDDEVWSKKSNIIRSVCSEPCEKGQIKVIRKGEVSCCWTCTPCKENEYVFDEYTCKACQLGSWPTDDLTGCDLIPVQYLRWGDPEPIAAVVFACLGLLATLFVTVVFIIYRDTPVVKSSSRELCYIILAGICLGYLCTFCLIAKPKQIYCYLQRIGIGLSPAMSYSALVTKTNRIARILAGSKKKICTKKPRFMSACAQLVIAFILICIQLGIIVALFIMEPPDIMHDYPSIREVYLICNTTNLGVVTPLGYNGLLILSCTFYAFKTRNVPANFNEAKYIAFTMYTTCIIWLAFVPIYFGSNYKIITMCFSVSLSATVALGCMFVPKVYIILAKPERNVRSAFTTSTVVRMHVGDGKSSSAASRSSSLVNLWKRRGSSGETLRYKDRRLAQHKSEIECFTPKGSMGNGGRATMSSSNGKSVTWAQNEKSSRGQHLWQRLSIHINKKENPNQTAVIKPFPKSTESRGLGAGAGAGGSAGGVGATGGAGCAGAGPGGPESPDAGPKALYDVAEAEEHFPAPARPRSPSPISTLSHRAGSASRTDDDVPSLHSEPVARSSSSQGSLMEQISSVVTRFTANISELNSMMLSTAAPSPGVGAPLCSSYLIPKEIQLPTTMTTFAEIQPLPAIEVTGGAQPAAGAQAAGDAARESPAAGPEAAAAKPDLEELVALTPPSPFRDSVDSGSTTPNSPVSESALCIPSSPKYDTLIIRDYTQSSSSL", "experiment": "Displacement of [3H]M-MPEP from mGluR5 (unknown origin) at 1 uM measured after 60 mins relative to control", "outline": "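Rat cerebrocortical membranes or membranes from A18 cells expressing human mGlu5a, incubated with [³H]M-MPEP and test compound at 1 µM in 50 mM Tris pH 7.6 with 2 mM MgCl₂ and 2 mM CaCl₂, 60 min at 25°C. Non-specific binding was taken with […]. Result is % displacement, run in duplicate or triplicate.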", "units": {"inhibition": "%"}}
{"compound": "CC1CCN(c2c(S(=O)(=O)c3cc(Cl)cc(Cl)c3)cnc3c(F)cccc23)CC1", "inhibition": 82}
{"compound": "COc1ccc2ncc(S(=O)(=O)c3ccc(OC)c(Cl)c3)c(N3CCC(C)CC3)c2c1", "inhibition": 21}
{"compound": "O=S(=O)(c1cccc(Cl)c1)c1cnc2ccc(F)cc2c1N1CCOCC1", "inhibition": 40}
{"compound": "COc1cccc(S(=O)(=O)c2cnc3ccc(F)cc3c2N2CCC(C)CC2)c1", "inhibition": 90}
{"compound": "Cc1ccc(S(=O)(=O)c2cnc3ccc(F)cc3c2N2CCC(C)CC2)cc1C", "inhibition": 92}
{"compound": "CC1CCN(c2c(S(=O)(=O)c3ccc(F)cc3)cnc3ccc(F)cc23)CC1", "inhibition": 87}
{"compound": "COc1ccc(S(=O)(=O)c2cnc3ccc(Cl)cc3c2N2CCOCC2)cc1Cl", "inhibition": 33}
{"compound": "Cc1ccc2ncc(S(=O)(=O)c3ccc(Cl)c(Cl)c3)c(N3CCOCC3)c2c1", "inhibition": 76}
{"compound": "COc1ccc(S(=O)(=O)c2cnc3ccc(C)cc3c2N2CCOCC2)cc1Cl", "inhibition": 58}
{"compound": "O=S(=O)(c1ccc(Cl)cc1)c1cnc2cc(F)ccc2c1N1CCOCC1", "inhibition": 50}
{"compound": "Cc1ccc2ncc(S(=O)(=O)c3ccc(C)c(Cl)c3)c(N3CCOCC3)c2c1", "inhibition": 75}
{"compound": "COc1ccc2ncc(S(=O)(=O)c3cc(C)cc(C)c3)c(N3CCOCC3)c2c1", "inhibition": 11}
{"compound": "Cc1ccc2ncc(S(=O)(=O)c3ccccc3)c(N3CCOCC3)c2c1", "inhibition": 86}
{"compound": "O=S(=O)(c1ccc(Cl)c(Cl)c1)c1cnc2cc(F)ccc2c1N1CCOCC1", "inhibition": 86}
{"compound": "Cc1ccc(S(=O)(=O)c2cnc3cc(F)ccc3c2N2CCC(C)CC2)cc1", "inhibition": 88}
{"compound": "COc1ccc(S(=O)(=O)c2cnc3ccc(F)cc3c2N2CCOCC2)cc1", "inhibition": 18}
{"compound": "COCC1CCN(c2c(S(=O)(=O)c3cccc(C#N)c3)cnc3cc(F)ccc23)CC1", "inhibition": 91}
{"compound": "COc1ccc2ncc(S(=O)(=O)c3ccc(Cl)c(Cl)c3)c(N3CCOCC3)c2c1", "inhibition": 29}
{"compound": "O=S(=O)(c1cccc(F)c1)c1cnc2cc(Cl)ccc2c1N1CCC(CO)CC1", "inhibition": 71}
{"compound": "Cc1ccc2ncc(S(=O)(=O)c3ccc(C)c(F)c3)c(N3CCC(C)CC3)c2c1", "inhibition": 91}
{"compound": "CC1CCN(c2c(S(=O)(=O)c3ccc(Cl)c(Cl)c3)cnc3cc(F)ccc23)CC1", "inhibition": 94}
{"compound": "COc1ccc2ncc(S(=O)(=O)c3ccc(C)c(Cl)c3)c(N3CCC(C)CC3)c2c1", "inhibition": 85}
{"compound": "O=S(=O)(c1ccccc1)c1cnc2c(F)cccc2c1N1CCOCC1", "inhibition": 4}
{"compound": "Cc1ccc2ncc(S(=O)(=O)c3ccc(C)c(C)c3)c(N3CCC(C)CC3)c2c1", "inhibition": 90}
{"compound": "Cc1ccc2ncc(S(=O)(=O)c3ccc(F)c(Cl)c3)c(N3CCC(C)CC3)c2c1", "inhibition": 93}
{"compound": "CC1CCN(c2c(S(=O)(=O)c3cccc(Cl)c3)cnc3ccc(Cl)cc23)CC1", "inhibition": 92}
{"compound": "CC1CCN(c2c(S(=O)(=O)c3ccc(F)c(Cl)c3)cnc3cc(F)ccc23)CC1", "inhibition": 94}
{"compound": "Cc1ccc(S(=O)(=O)c2cnc3ccc(F)cc3c2N2CCC(C)CC2)cc1", "inhibition": 91}
{"compound": "CC1CCN(c2c(S(=O)(=O)c3ccc(Cl)cc3)cnc3c(F)cccc23)CC1", "inhibition": 85}
{"compound": "O=S(=O)(c1ccc(F)cc1)c1cnc2ccc(F)cc2c1N1CCOCC1", "inhibition": 2}
{"compound": "CC1CCN(c2c(S(=O)(=O)c3ccc(F)c(F)c3)cnc3ccc(F)cc23)CC1", "inhibition": 82}
{"compound": "O=S(=O)(c1ccc(F)c(Cl)c1)c1cnc2ccc(Cl)cc2c1N1CCOCC1", "inhibition": 39}
{"compound": "COc1ccc(S(=O)(=O)c2cnc3ccc(F)cc3c2N2CCOCC2)cc1Cl", "inhibition": 26}
{"compound": "Cc1ccc(S(=O)(=O)c2cnc3ccc(Cl)cc3c2N2CCC(C)CC2)cc1Cl", "inhibition": 81}
{"compound": "O=S(=O)(c1cc(F)cc(F)c1)c1cnc2cc(F)ccc2c1N1CCSCC1", "inhibition": 78.4}
{"compound": "Cc1ccc(S(=O)(=O)c2cnc3cc(Cl)ccc3c2N2CCC(C)CC2)cc1C", "inhibition": 86}
{"compound": "CCOC(=O)C1CCN(c2c(S(=O)(=O)c3ccccc3)cnc3ccccc23)CC1", "inhibition": 33}
{"compound": "COc1ccc(S(=O)(=O)c2cnc3ccc(C)cc3c2N2CCC(C)CC2)cc1", "inhibition": 62}
{"compound": "O=S(=O)(c1ccc(F)cc1)c1cnc2cc(Cl)ccc2c1N1CCC(CO)CC1", "inhibition": 75}
{"compound": "Cc1cc(C)cc(S(=O)(=O)c2cnc3ccc(Cl)cc3c2N2CCC(C)CC2)c1", "inhibition": 49}
